In ChEMBL document CHEMBL4130623, “Discovery of Highly Potent Pinanamine-Based Inhibitors against Amantadine- and Oseltamivir-Resistant Influenza A Viruses” (J Med Chem, 2018):
pEC50: −log10 of the molar value. Calls of active or inactive are those of the source. The calls are words filed in the database; no cut-off is given here.

What was measured:
Assay type in all cases: functional, organism-based
Influenza A virus [1] = assay: Antiviral activity against Influenza A virus (A/Guangzhou/GIRD/07/2009 (H1N1)) infected in MDCK cells assessed as reduction in virus-induced cytopathic effect at less than cytotoxic MCC level after 48 hrs by microscopic analysis
Influenza A virus [2] = assay: Antiviral activity against Influenza A virus (A/HK/68) by CCK-8 reagent based assay
Influenza A virus [3] = assay: Antiviral activity against Influenza A virus (A/WSN/33) by CCK-8 reagent based assay; conditions: A/WSN/1933(H1N1)
Influenza A virus [4] = assay: Antiviral activity against Influenza A virus (A/Guangzhou/GIRD/07/2009 (H1N1)) infected in MDCK cells assessed as reduction in virus-induced cytopathic effect after 48 hrs by microscopic analysis
How it was run: (§1)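 MDCK monolayers (5×10^4 cells/well, grown 24 h) were rinsed twice, infected with 100 TCID50 virus for 2 h at 37 °C in 5% CO2, and the inoculum was removed. Two-fold serial compound dilutions in DMEM with 1.5 µg/mL trypsin were added and incubated 48 h at 34 °C. CPE percentage was scored by microscope and EC50 fitted by non-linear regression.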

Influenza A virus [5] = assay: Antiviral activity against Influenza A virus (A/PR/8/34 (H1N1)) infected in MDCK cells assessed as reduction in virus-induced cytopathic effect after 48 hrs by microscopic analysis; conditions: A/Puerto Rico/8/1934(H1N1); how it was run: as §1
Influenza A virus [6] = assay: Antiviral activity against Influenza A virus (A/HK/68(H3N2)) infected in MDCK cells assessed as reduction in virus-induced cytopathic effect after 48 hrs by microscopic analysis; how it was run: as §1
Influenza A virus [7] = assay: Antiviral activity against Influenza A virus (A/WSN/33 (H1N1)) infected in MDCK cells assessed as reduction in virus-induced cytopathic effect after 48 hrs by microscopic analysis; conditions: A/WSN/1933(H1N1); how it was run: as §1
H3N2 subtype = assay: Antiviral activity against Influenza A virus (A/Aichi/2/68 (H3N2)) infected in MDCK cells assessed as reduction in virus-induced cytopathic effect after 48 hrs by microscopic analysis; conditions: A/Aichi/2/1968(H3N2); how it was run: as §1
Influenza A virus [8] = assay: Antiviral activity against Influenza A virus (A/duck/Guangdong/1/1996 (H7N3)) infected in MDCK cells assessed as reduction in virus-induced cytopathic effect after 48 hrs by microscopic analysis; how it was run: as §1
Influenza A virus [9] = assay: Antiviral activity against Influenza A virus (A/duck/HK/Y280/97 (H9N2)) infected in MDCK cells assessed as reduction in virus-induced cytopathic effect after 48 hrs by microscopic analysis; how it was run: as §1

Cc1ccsc1CN[C@@H]1C[C@H]2C[C@@H]([C@H]1C)C2(C)C
inhibition (Influenza A virus [1]): inactive
Activity (Influenza A virus [2]): Active
Activity (Influenza A virus [3]): Active

Cc1csc(CN[C@@H]2CC3CC([C@H]2C)C3(C)C)n1 (single isomer, unassigned)
Activity (Influenza A virus [2]): Active
pEC50 (Influenza A virus [4]): 4.12
Activity (Influenza A virus [3]): Active

C[C@@H]1C2CC(C[C@H]1NCc1sccc1C1CCCC1)C2(C)C (single isomer, unassigned)
pEC50 (Influenza A virus [4]): 6.16

Cc1csc(CN[C@@H]2CC3CC([C@H]2C)C3(C)C)c1 (single isomer, unassigned)
Activity (Influenza A virus [2]): Active
pEC50 (Influenza A virus [4]): 6.70
Activity (Influenza A virus [3]): Active

C=Cc1ccsc1CN[C@@H]1CC2CC([C@H]1C)C2(C)C (single isomer, unassigned)
Activity (Influenza A virus [2]): Active
pEC50 (Influenza A virus [4]): 5.74
Activity (Influenza A virus [3]): Active

C[C@@H]1C2CC(C[C@H]1NCc1ccsc1)C2(C)C (single isomer, unassigned)
Activity (Influenza A virus [2]): Active
pEC50 (Influenza A virus [4]): 4.54
Activity (Influenza A virus [3]): Active

C[C@@H]1C2CC(C[C@H]1NCc1cccs1)C2(C)C (single isomer, unassigned)
Activity (Influenza A virus [2]): Active
pEC50 (Influenza A virus [4]): 5.19
Activity (Influenza A virus [3]): Active

C[C@@H]1C2CC(C[C@H]1NCc1ccoc1)C2(C)C (single isomer, unassigned)
pEC50 (Influenza A virus [4]): 4.22

C[C@@H]1C2CC(C[C@H]1NCc1cc(C3CC3)cs1)C2(C)C (single isomer, unassigned)
Activity (Influenza A virus [2]): Active
pEC50 (Influenza A virus [4]): 5.18
Activity (Influenza A virus [3]): Active

C[C@@H]1C2CC(C[C@H]1NCc1cc(Br)cs1)C2(C)C (single isomer, unassigned)
Activity (Influenza A virus [2]): Active
pEC50 (Influenza A virus [4]): 5.29
Activity (Influenza A virus [3]): Active

CCCCc1ccsc1CN[C@@H]1CC2CC([C@H]1C)C2(C)C (single isomer, unassigned)
Activity (Influenza A virus [2]): Active
pEC50 (Influenza A virus [4]): 4.99
Activity (Influenza A virus [3]): Active

CCCCc1csc(CN[C@@H]2CC3CC([C@H]2C)C3(C)C)c1 (single isomer, unassigned)
pEC50 (Influenza A virus [4]): 6.34

C=C(C)c1csc(CN[C@@H]2CC3CC([C@H]2C)C3(C)C)c1 (single isomer, unassigned)
inhibition (Influenza A virus [1]): inactive

C=Cc1csc(CN[C@@H]2CC3CC([C@H]2C)C3(C)C)c1 (single isomer, unassigned)
inhibition (Influenza A virus [1]): inactive
Activity (Influenza A virus [2]): Active
Activity (Influenza A virus [3]): Active

CCCc1ccsc1CN[C@@H]1CC2CC([C@H]1C)C2(C)C (single isomer, unassigned)
inhibition (Influenza A virus [1]): inactive
Activity (Influenza A virus [2]): Active
Activity (Influenza A virus [3]): Active

CCCc1csc(CN[C@@H]2CC3CC([C@H]2C)C3(C)C)c1 (single isomer, unassigned)
inhibition (Influenza A virus [1]): inactive
Activity (Influenza A virus [2]): Active
Activity (Influenza A virus [3]): Active

CCOc1ccsc1CN[C@@H]1CC2CC([C@H]1C)C2(C)C (single isomer, unassigned)
inhibition (Influenza A virus [1]): inactive
Activity (Influenza A virus [2]): Active
Activity (Influenza A virus [3]): Active

CCc1ccc(CN[C@@H]2CC3CC([C@H]2C)C3(C)C)s1 (single isomer, unassigned)
inhibition (Influenza A virus [1]): inactive

CCc1ccsc1CN[C@@H]1CC2CC([C@H]1C)C2(C)C (single isomer, unassigned)
inhibition (Influenza A virus [1]): inactive
Activity (Influenza A virus [2]): Active
Activity (Influenza A virus [3]): Active

CCc1csc(CN[C@@H]2CC3CC([C@H]2C)C3(C)C)c1 (single isomer, unassigned)
inhibition (Influenza A virus [1]): inactive

CSc1ccc(CN[C@@H]2CC3CC([C@H]2C)C3(C)C)s1 (single isomer, unassigned)
inhibition (Influenza A virus [1]): inactive
Activity (Influenza A virus [2]): Active
Activity (Influenza A virus [3]): Active

C[C@@H]1C2CC(C[C@H]1NCc1cc(-c3ccccc3)cs1)C2(C)C (single isomer, unassigned)
inhibition (Influenza A virus [1]): inactive

C[C@@H]1C2CC(C[C@H]1NCc1cc(-c3ccsc3)cs1)C2(C)C (single isomer, unassigned)
inhibition (Influenza A virus [1]): inactive

C[C@@H]1C2CC(C[C@H]1NCc1cc(C3CCCC3)cs1)C2(C)C (single isomer, unassigned)
inhibition (Influenza A virus [1]): inactive

C[C@@H]1C2CC(C[C@H]1NCc1cc(C3CCCCC3)cs1)C2(C)C (single isomer, unassigned)
inhibition (Influenza A virus [1]): inactive

C[C@@H]1C2CC(C[C@H]1NCc1ccc(-c3ccc(Br)s3)s1)C2(C)C (single isomer, unassigned)
inhibition (Influenza A virus [1]): inactive

C[C@@H]1C2CC(C[C@H]1NCc1ccc(Br)s1)C2(C)C (single isomer, unassigned)
inhibition (Influenza A virus [1]): inactive

C[C@@H]1C2CC(C[C@H]1NCc1ccc(C(C)(C)C)s1)C2(C)C (single isomer, unassigned)
inhibition (Influenza A virus [1]): inactive

C[C@@H]1C2CC(C[C@H]1NCc1ccc(Cl)s1)C2(C)C (single isomer, unassigned)
inhibition (Influenza A virus [1]): inactive

C[C@@H]1C2CC(C[C@H]1NCc1ccco1)C2(C)C (single isomer, unassigned)
inhibition (Influenza A virus [1]): inactive

C[C@@H]1C2CC(C[C@H]1NCc1cnccn1)C2(C)C (single isomer, unassigned)
inhibition (Influenza A virus [1]): inactive

C[C@@H]1C2CC(C[C@H]1NCc1cncnc1)C2(C)C (single isomer, unassigned)
inhibition (Influenza A virus [1]): inactive

C[C@@H]1C2CC(C[C@H]1NCc1sccc1-c1ccccc1)C2(C)C (single isomer, unassigned)
inhibition (Influenza A virus [1]): inactive

C[C@@H]1C2CC(C[C@H]1NCc1sccc1-c1ccsc1)C2(C)C (single isomer, unassigned)
inhibition (Influenza A virus [1]): inactive

C[C@@H]1C2CC(C[C@H]1NCc1sccc1Br)C2(C)C (single isomer, unassigned)
inhibition (Influenza A virus [1]): inactive
Activity (Influenza A virus [2]): Active
Activity (Influenza A virus [3]): Active

C[C@@H]1C2CC(C[C@H]1NCc1sccc1C1CCCCC1)C2(C)C (single isomer, unassigned)
inhibition (Influenza A virus [1]): inactive

Cc1ccc(CN[C@@H]2CC3CC([C@H]2C)C3(C)C)s1 (single isomer, unassigned)
inhibition (Influenza A virus [1]): inactive
Activity (Influenza A virus [2]): Active
Activity (Influenza A virus [3]): Active

Cc1n[nH]cc1CN[C@@H]1CC2CC([C@H]1C)C2(C)C (single isomer, unassigned)
inhibition (Influenza A virus [1]): inactive

NC12CC3CC(CC(C3)C1)C2 [AMANTADINE]
pEC50 (Influenza A virus [4]): < 4.00
pEC50 (Influenza A virus [5]): < 4.00
pEC50 (Influenza A virus [6]): 6.00
pEC50 (Influenza A virus [7]): < 4.00

CCOC(=O)C1=C[C@@H](OC(CC)CC)[C@H](NC(C)=O)[C@@H](N)C1 [OSELTAMIVIR]
pEC50 (H3N2 subtype): 6.00
pEC50 (Influenza A virus [5]): 6.89
pEC50 (Influenza A virus [8]): 5.57
pEC50 (Influenza A virus [6]): 5.64
pEC50 (Influenza A virus [9]): < 5.00
pEC50 (Influenza A virus [7]): 6.40
